According to ChEMBL document CHEMBL2417493, “Novel cycloalkylthiophene-imine derivatives bearing benzothiazole scaffold: synthesis, characterization and antiviral activity evaluation” (Bioorg Med Chem Lett, 2013):
Converted amounts (≈) assume the structure as drawn. The source made the active and inactive calls. No cut-off for these calls is given here.

Tests used:
unidentified adenovirus [1] = assay: Antiviral activity against Adenovirus type 7 infected in human HeLa cells assessed as inhibition of virus-induced cytopathogenicity after 48 hrs by crystal violet staining method; assay type: functional, organism-based
How it was run: (§1)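 Virus–cell pairings were EV71 in RD, CVB5 in HepG2, ADV7 in HeLa and influenza A H1N1 in MDCK. Compounds were added […], and total infectivity was read by crystal violet staining. EC50 is the concentration reducing viral replication by 50%. Values are mean SD of three independent experiments.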

Enterovirus [2] = assay: Antiviral activity against Enterovirus 71 infected in human rhabdomyosarcoma cells assessed as inhibition of virus-induced cytopathogenicity after 48 hrs by crystal violet staining method; assay type: functional, organism-based; how it was run: as §1
Coxsackievirus B5 [3] = assay: Antiviral activity against Coxsackievirus B5 infected in human HepG2 cells assessed as inhibition of virus-induced cytopathogenicity at 32 ug/ml after 48 hrs by crystal violet staining method; assay type: functional
How it was run: (§2)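 Single-concentration screen with these pairings: RD/EV71, HepG2/CVB5, HeLa/ADV7, MDCK/H1N1. Cells were infected and kept 48 h in the presence of compound at one fixed concentration; some EV71 tests used the lower level. Inhibition of virus proliferation was read by crystal violet staining.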

[4] = Cytotoxicity against human HeLa cells after 72 hrs by MTT assay; assay type: cell-based
How it was run: (§3)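 MTT assay on RD (rhabdomyosarcoma), HepG2 and HeLa cell lines. CC50 is the concentration that cut cell viability by 50% relative to 0.1% DMSO-treated mock-control cells. Values are mean and SD of three independent experiments.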

Influenza A virus [5] = assay: Antiviral activity against influenza A virus H1N1 infected in dog MDCK cells assessed as inhibition of virus-induced cytopathogenicity after 48 hrs by crystal violet staining method; assay type: functional, organism-based; how it was run: as §1
unidentified adenovirus [6] = assay: Antiviral activity against Adenovirus type 7 infected in human HeLa cells assessed as inhibition of virus-induced cytopathogenicity at 32 ug/ml after 48 hrs by crystal violet staining method; assay type: functional; how it was run: as §2
[7] = Cytotoxicity against human rhabdomyosarcoma cells after 72 hrs by MTT assay; assay type: cell-based, Rhabdomyosarcoma cell; how it was run: as §3
Influenza A virus [8] = assay: Antiviral activity against influenza A virus H1N1 infected in dog MDCK cells assessed as inhibition of virus-induced cytopathogenicity at 32 ug/ml after 48 hrs by crystal violet staining method; assay type: functional, organism-based; how it was run: as §2
Enterovirus [9] = assay: Antiviral activity against Enterovirus 71 infected in human rhabdomyosarcoma cells assessed as inhibition of virus-induced cytopathogenicity at 32 ug/ml after 48 hrs by crystal violet staining method; assay type: functional; how it was run: as §2
[10] = Cytotoxicity against human HepG2 cells after 72 hrs by MTT assay; assay type: cell-based; how it was run: as §3
Coxsackievirus B5 [11] = assay: Antiviral activity against Coxsackievirus B5 infected in human HepG2 cells assessed as inhibition of virus-induced cytopathogenicity after 48 hrs by crystal violet staining method; assay type: functional, organism-based; details: for EC50: Enterovirus B, HepG2, 48 h; how it was run: as §1
[12] = Selectivity index, ratio of CC50 for human rhabdomyosarcoma cells to EC50 for Enterovirus 71 infected in human rhabdomyosarcoma cells; assay type: toxicity; details: read-out: Ratio CC50/EC50
How it was run: (§4)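 Antiviral pairings were EV71 in RD cells, CVB5 in HepG2 cells and ADV7 in HeLa cells. Compounds were added […], and total infectivity was read by crystal violet staining. EC50 is the concentration that cut viral replication by 50%. CC50 came from MTT relative to 0.1% DMSO mock control. SI = CC50/EC50. Data are from three independent experiments.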

[13] = Selectivity index, ratio of CC50 for human HepG2 cells to EC50 for Coxsackievirus B5 infected in human HepG2 cells; assay type: toxicity, cell-based; details: read-out: Ratio CC50/EC50; how it was run: as §4

Structure (SMILES)	inhibition (INH) (unidentified adenovirus [1]) [%]	inhibition (INH) (Enterovirus [2]) [%]	inhibition (Coxsackievirus B5 [3])	CC50 at 72 h [4] [µg/mL]	inhibition (INH) (Influenza A virus [5]) [%]	inhibition (unidentified adenovirus [6])	CC50 at 72 h [7] [µg/mL]	inhibition (Influenza A virus [8])	inhibition (Enterovirus [9])	CC50 at 72 h [10] [µg/mL]	inhibition (INH) (Coxsackievirus B5 [11]) [%]	selectivity ratio [12]	EC50 (Enterovirus [2]; Enterovirus, 71, 48 h) [µg/mL]	selectivity ratio [13]	EC50 (Coxsackievirus B5 [11]) [µg/mL]
Clc1ccc2sc(-c3c(/N=C/C=C/c4ccccc4)sc4c3CCC4)nc2c1	<50	<50	Active	200 (≈ 476 µM)	<50	Active	122 (≈ 291 µM)	Active	Active	14.9 (≈ 35.4 µM)	<50				
C(=C\c1ccccc1)/C=N/c1sc2c(c1-c1nc3ccccc3s1)CCC2	<50	<50	Active	100 (≈ 259 µM)	<50	Active	122 (≈ 317 µM)	Active	Active	215 (≈ 555 µM)	<50				
Clc1ccc2sc(-c3c(/N=C/C=C/c4ccccc4)sc4c3CCCC4)nc2c1	<50	<50	Active	150 (≈ 346 µM)	<50	Active	212 (≈ 486 µM)	Active	Active	114 (≈ 262 µM)	<50				
Clc1ccc(/C=N/c2sc3c(c2-c2nc4ccccc4s2)CCC3)cc1	<50	<50	Active	380 (≈ 963 µM)	<50	Active	342 (≈ 867 µM)	Active	Active	430 (≈ 1090 µM)	<50				
Clc1ccccc1/C=N/c1sc2c(c1-c1nc3ccccc3s1)CCC2	<50	<50	Active	138 (≈ 350 µM)	<50	Active	123 (≈ 312 µM)	Active	Active	180 (≈ 456 µM)	<50				
Oc1ccccc1/C=N/c1sc2c(c1-c1nc3cc(Cl)ccc3s1)CCC2	<50		Active	251 (≈ 610 µM)	<50	Active	269 (≈ 655 µM)	Active	Active	210 (≈ 511 µM)	<50	19.2	13.9 (≈ 33.8 µM)		
O=[N+]([O-])c1ccccc1/C=N/c1sc2c(c1-c1nc3ccccc3s1)CCCC2	<50	<50	Active	369 (≈ 880 µM)	<50	Active	255 (≈ 609 µM)	Active	Active	393 (≈ 937 µM)				35	11.2 (≈ 26.7 µM)
COc1cc(/C=N/c2sc3c(c2-c2nc4ccccc4s2)CCCC3)cc(OC)c1OC	<50	<50	Active	448 (≈ 963 µM)	<50	Active	381 (≈ 821 µM)	Active	Active	301 (≈ 648 µM)	<50				
C(=C\c1ccccc1)/C=N/c1sc2c(c1-c1nc3ccccc3s1)CCCC2	<50	<50	Active	389 (≈ 971 µM)	<50	Active	207 (≈ 517 µM)	Active	Active	467 (≈ 1170 µM)				31.6	14.7 (≈ 36.7 µM)
